# ChEMBL document CHEMBL1938274, “Discovery of potent and specific CXCR3 antagonists” (Bioorg Med Chem Lett, 2012)
# Test system: not listed separately
# Test: Volume of distribution at steady state in rat at 0.5 mg/kg, iv
# Assay type: ADME, organism-based
# Parameters: dose 0.5 mg/kg, route intravenous
# Conditions: in vivo, read-out: Vdss
# Summary of the method: (§1)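 Single intravenous dose in 10% N,N-dimethylacetamide, 10% ethanol, 30% propylene glycol, 50% water: 1 mg/kg mouse; 0.5 mg/kg rat, beagle dog, cynomolgus monkey. Plasma clearance also given as percent of hepatic blood flow.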
row,Vd,Compound
1,5 L/kg,C[C@H](c1nc2ncccc2c(=O)n1-c1ccc(F)cc1)N(CC1CCS(=O)(=O)CC1)C(=O)Cc1ccc(F)c(C(F)(F)F)c1

# Test system: not listed separately
# Test: Apparent oral bioavailability in mouse at 5 mg/kg
# Assay type: ADME, organism-based
# Conditions: in vivo, read-out: Fapp
row,bioavailability,Compound
1,59%,C[C@H](c1nc2ncccc2c(=O)n1-c1ccc(F)cc1)N(CC1CCS(=O)(=O)CC1)C(=O)Cc1ccc(F)c(C(F)(F)F)c1

# Test system: not listed separately
# Test: Mean residence time in rat at 0.5 mg/kg, iv
# Assay type: ADME, organism-based
# Parameters: dose 0.5 mg/kg, route intravenous
# Conditions: in vivo
# Summary of the method: as §1
row,MRT,Compound
1,2.4 h,C[C@H](c1nc2ncccc2c(=O)n1-c1ccc(F)cc1)N(CC1CCS(=O)(=O)CC1)C(=O)Cc1ccc(F)c(C(F)(F)F)c1

# Test system: not listed separately
# Test: Mean residence time in mouse at 1 mg/kg, iv
# Assay type: ADME, organism-based
# Parameters: dose 1 mg/kg, route intravenous
# Conditions: in vivo
# Summary of the method: as §1
row,MRT,Compound
1,2.1 h,C[C@H](c1nc2ncccc2c(=O)n1-c1ccc(F)cc1)N(CC1CCS(=O)(=O)CC1)C(=O)Cc1ccc(F)c(C(F)(F)F)c1

# Test system: not listed separately
# Test: Clearance in Beagle dog at 0.5 mg/kg, iv
# Assay type: ADME, organism-based, Canis lupus familiaris
# Parameters: dose 0.5 mg/kg, route intravenous
# Conditions: in vivo
# Summary of the method: as §1
row,clearance,Compound
1,14.8 mL/min/kg,C[C@H](c1nc2ncccc2c(=O)n1-c1ccc(F)cc1)N(CC1CCS(=O)(=O)CC1)C(=O)Cc1ccc(F)c(C(F)(F)F)c1

# Test system: not listed separately
# Test: Clearance in rat at 0.5 mg/kg, iv
# Assay type: ADME, organism-based
# Parameters: dose 0.5 mg/kg, route intravenous
# Conditions: in vivo
# Summary of the method: as §1
row,clearance,Compound
1,35 mL/min/kg,C[C@H](c1nc2ncccc2c(=O)n1-c1ccc(F)cc1)N(CC1CCS(=O)(=O)CC1)C(=O)Cc1ccc(F)c(C(F)(F)F)c1

# Test system: not listed separately
# Test: Apparent oral bioavailability in cynomolgus monkey at 2 mg/kg
# Assay type: ADME, organism-based, Macaca fascicularis
# Conditions: in vivo, read-out: Fapp
row,bioavailability,Compound
1,51%,C[C@H](c1nc2ncccc2c(=O)n1-c1ccc(F)cc1)N(CC1CCS(=O)(=O)CC1)C(=O)Cc1ccc(F)c(C(F)(F)F)c1

# Test system: PBL
# Test: Toxicity in human PBL assessed as chromosomal aberrations at 7.81 to 1000 ug/mL
# Assay type: cell-based
# Conditions: not given
# Summary of the method: (§2)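 Cultured human peripheral blood lymphocytes exposed at 7.81–1000 μg/mL, with and without S9 metabolic activation; chromosomal aberrations scored.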
row,Compound,Activity
1,C[C@H](c1nc2ncccc2c(=O)n1-c1ccc(F)cc1)N(CC1CCS(=O)(=O)CC1)C(=O)Cc1ccc(F)c(C(F)(F)F)c1,Non-toxic

# Test system: not listed separately
# Test: Clearance in cynomolgus monkey at 0.5 mg/kg, iv
# Assay type: ADME, organism-based, Macaca fascicularis
# Parameters: dose 0.5 mg/kg, route intravenous
# Conditions: in vivo
# Summary of the method: as §1
row,clearance,Compound
1,5.67 mL/min/kg,C[C@H](c1nc2ncccc2c(=O)n1-c1ccc(F)cc1)N(CC1CCS(=O)(=O)CC1)C(=O)Cc1ccc(F)c(C(F)(F)F)c1

# Test system: not listed separately
# Test: Clearance in mouse at 1 mg/kg, iv
# Assay type: ADME, organism-based
# Parameters: dose 1 mg/kg, route intravenous
# Conditions: in vivo
# Summary of the method: as §1
row,clearance,Compound
1,5.67 mL/min/kg,C[C@H](c1nc2ncccc2c(=O)n1-c1ccc(F)cc1)N(CC1CCS(=O)(=O)CC1)C(=O)Cc1ccc(F)c(C(F)(F)F)c1

# Test system: not listed separately
# Test: Volume of distribution at steady state in Beagle dog at 0.5 mg/kg, iv
# Assay type: ADME, organism-based, Canis lupus familiaris
# Parameters: dose 0.5 mg/kg, route intravenous
# Conditions: in vivo, read-out: Vdss
# Summary of the method: as §1
row,Vd,Compound
1,1.3 L/kg,C[C@H](c1nc2ncccc2c(=O)n1-c1ccc(F)cc1)N(CC1CCS(=O)(=O)CC1)C(=O)Cc1ccc(F)c(C(F)(F)F)c1

# Test system: not listed separately
# Test: Volume of distribution at steady state in cynomolgus monkey at 0.5 mg/kg, iv
# Assay type: ADME, organism-based, Macaca fascicularis
# Parameters: dose 0.5 mg/kg, route intravenous
# Conditions: in vivo, read-out: Vdss
# Summary of the method: as §1
row,Vd,Compound
1,2.2 L/kg,C[C@H](c1nc2ncccc2c(=O)n1-c1ccc(F)cc1)N(CC1CCS(=O)(=O)CC1)C(=O)Cc1ccc(F)c(C(F)(F)F)c1

# Test system: not listed separately
# Test: Volume of distribution at steady state in mouse at 1 mg/kg, iv
# Assay type: ADME, organism-based
# Parameters: dose 1 mg/kg, route intravenous
# Conditions: in vivo, read-out: Vdss
# Summary of the method: as §1
row,Vd,Compound
1,0.73 L/kg,C[C@H](c1nc2ncccc2c(=O)n1-c1ccc(F)cc1)N(CC1CCS(=O)(=O)CC1)C(=O)Cc1ccc(F)c(C(F)(F)F)c1

# Test system: not listed separately
# Test: Apparent oral bioavailability in Beagle dog at 2 mg/kg
# Assay type: ADME, organism-based, Canis lupus familiaris
# Conditions: in vivo, read-out: Fapp
row,bioavailability,Compound
1,> 100%,C[C@H](c1nc2ncccc2c(=O)n1-c1ccc(F)cc1)N(CC1CCS(=O)(=O)CC1)C(=O)Cc1ccc(F)c(C(F)(F)F)c1

# Target: T1, C-X-C chemokine receptor type 3 (Homo sapiens, UniProt P49682)
# T1 sequence (P49682 whole entry): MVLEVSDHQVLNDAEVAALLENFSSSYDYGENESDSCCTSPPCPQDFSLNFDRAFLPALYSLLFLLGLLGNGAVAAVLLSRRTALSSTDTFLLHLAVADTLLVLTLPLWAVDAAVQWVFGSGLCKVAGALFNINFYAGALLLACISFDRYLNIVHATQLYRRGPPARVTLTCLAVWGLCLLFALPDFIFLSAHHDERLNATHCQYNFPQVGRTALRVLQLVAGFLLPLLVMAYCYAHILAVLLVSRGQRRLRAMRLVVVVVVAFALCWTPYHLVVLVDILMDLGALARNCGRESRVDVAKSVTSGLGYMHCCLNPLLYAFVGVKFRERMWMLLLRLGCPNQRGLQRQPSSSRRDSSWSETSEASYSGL
# Test: Displacement of [125I]-IP-10 from CXCR3 in presence of 100% human serum
# Conditions: not given
row,IC50,Compound
1,17 nM,C[C@H](c1nc2ncccc2c(=O)n1-c1ccc(F)cc1)N(CC1CCS(=O)(=O)CC1)C(=O)Cc1ccc(F)c(C(F)(F)F)c1

# Test system: PBL
# Test: Toxicity in human PBL assessed as chromosomal aberrations at 7.81 to 1000 ug/mL in the presence of S9
# Assay type: cell-based
# Conditions: not given
# Summary of the method: as §2
row,Compound,Activity
1,C[C@H](c1nc2ncccc2c(=O)n1-c1ccc(F)cc1)N(CC1CCS(=O)(=O)CC1)C(=O)Cc1ccc(F)c(C(F)(F)F)c1,Non-toxic

# Target: T1, C-X-C chemokine receptor type 3
# Test: Displacement of [125I]-IP-10 from CXCR3
# Conditions: not given
row,IC50,Compound
1,7 nM,C[C@H](c1nc2ncccc2c(=O)n1-c1ccc(F)cc1)N(CC1CCS(=O)(=O)CC1)C(=O)Cc1ccc(F)c(C(F)(F)F)c1

# Test system: not listed separately
# Test: Mean residence time in cynomolgus monkey at 0.5 mg/kg, iv
# Assay type: ADME, organism-based, Macaca fascicularis
# Parameters: dose 0.5 mg/kg, route intravenous
# Conditions: in vivo
# Summary of the method: as §1
row,MRT,Compound
1,6.4 h,C[C@H](c1nc2ncccc2c(=O)n1-c1ccc(F)cc1)N(CC1CCS(=O)(=O)CC1)C(=O)Cc1ccc(F)c(C(F)(F)F)c1

# Test system: not listed separately
# Test: Apparent oral bioavailability in rat at 2 mg/kg
# Assay type: ADME, organism-based
# Conditions: in vivo, read-out: Fapp
row,bioavailability,Compound
1,> 100%,C[C@H](c1nc2ncccc2c(=O)n1-c1ccc(F)cc1)N(CC1CCS(=O)(=O)CC1)C(=O)Cc1ccc(F)c(C(F)(F)F)c1

# Test system: not listed separately
# Test: Mean residence time in Beagle dog at 0.5 mg/kg, iv
# Assay type: ADME, organism-based, Canis lupus familiaris
# Parameters: dose 0.5 mg/kg, route intravenous
# Conditions: in vivo
# Summary of the method: as §1
row,MRT,Compound
1,1.5 h,C[C@H](c1nc2ncccc2c(=O)n1-c1ccc(F)cc1)N(CC1CCS(=O)(=O)CC1)C(=O)Cc1ccc(F)c(C(F)(F)F)c1
